In data set [1] the target is T1, Nuclear factor erythroid 2-related factor 2 (Homo sapiens) (UniProt Q16236).
T1 sequence (whole entry): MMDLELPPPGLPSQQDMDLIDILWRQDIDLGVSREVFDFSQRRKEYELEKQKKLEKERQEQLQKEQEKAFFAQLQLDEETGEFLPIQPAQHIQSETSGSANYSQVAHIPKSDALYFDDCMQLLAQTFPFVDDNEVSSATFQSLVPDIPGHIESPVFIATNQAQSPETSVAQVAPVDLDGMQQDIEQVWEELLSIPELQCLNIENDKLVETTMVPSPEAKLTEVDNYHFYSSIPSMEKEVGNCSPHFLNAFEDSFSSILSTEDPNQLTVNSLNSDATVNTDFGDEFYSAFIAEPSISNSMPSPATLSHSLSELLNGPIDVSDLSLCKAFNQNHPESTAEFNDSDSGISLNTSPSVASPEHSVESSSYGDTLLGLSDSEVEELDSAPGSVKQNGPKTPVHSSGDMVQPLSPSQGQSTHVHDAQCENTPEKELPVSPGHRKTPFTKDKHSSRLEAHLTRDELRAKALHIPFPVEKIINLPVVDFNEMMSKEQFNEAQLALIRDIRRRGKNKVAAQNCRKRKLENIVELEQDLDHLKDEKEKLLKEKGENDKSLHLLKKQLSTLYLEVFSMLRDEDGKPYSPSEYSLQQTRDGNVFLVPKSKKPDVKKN
Put plainly: Activation of Nrf2 in human THP-1 cells assessed as increase in cellular Nrf2 level at 0.08 to 10 uM by western blot analysis. It counts as cell-based. The following applies: filed as activator, dose 0.08-10 µM. The procedure, abridged: (§1)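 THP-1 cells were exposed to a range of compound concentrations. Cellular Nrf2 and HO-1 expression were detected by Western blot.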

The subject of data set [2] is Mus musculus. Nature of the data set: Antiinflammatory activity against MOG35-55 induced experimental autoimmune encephalomyelitis C57BL/6 mouse model assessed as reduction in clinical score at 75 mg/kg, po BID and measured for 28 days. It is filed as functional. The following applies: C57BL/6, 672 h, time 28 day. The method in brief:
(§2)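 EAE was induced in mice by immunization with myelin oligodendrocyte glycoprotein (MOG). Compounds were dosed twice daily (BID), with DMF dosed BID as control. Clinical scores were followed over the study and reported as mean with SEM. Efficacy is expressed as % reduction in clinical score.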

The target in data set [3] is T2, Nuclear factor erythroid 2-related factor 2 (Homo sapiens, UniProt Q16236).
T2 sequence (Q16236 whole entry): T1 sequence (whole entry)
Put plainly: Activation of Nrf2 in human PathHunter U2OS Keap1-Nrf2 cells assessed as Nrf2 nuclear translocation by chemiluminescent assay. It is filed as cell-based.

The test system of data set [4] is Mus musculus. Nature of the data set: Increase in Nrf2 level in thymus of MOG35-55 induced experimental autoimmune encephalomyelitis C57BL/6 mouse model at 75 mg/kg, po measured for 8 hrs. It counts as functional, organism-based. The procedure, abridged: (§3)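 After the EAE study, mouse thymus was analysed for Nrf2 levels by Western blot, following BID dosing at 60 and 90 mg/kg, or at 75 mg/kg for the DMF control. Nrf2 increase was assessed over an 8 h period.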

In data set [5] the test system is THP-1. Nature of the data set: Inhibition of LPS-induced IL-23 production in IFN-gamma primed human THP-1 cells preincubated for 1 hr followed by LPS stimulation for 18 hrs by sandwich ELISA. It counts as functional, cell-based. For orientation: An ELISA detects its analyte on a solid surface through an enzyme-linked reagent.
Data set [6] has as its target T1, Nuclear factor erythroid 2-related factor 2 (Homo sapiens). Nature of the data set: Activation of Nrf2 in human THP-1 cells assessed as increase in HO-1 expression at 0.08 to 10 uM by western blot analysis. It counts as cell-based. The following applies: filed as activator, dose 0.08-10 µM. The procedure, abridged:
as §1
A general note: A western blot detects proteins with antibodies after separation by electrophoresis.

The nature of data set [7]: Mutagenicity in Salmonella typhimurium by Ames test. It is filed as toxicity. The following applies: salmonella enterica subsp. enterica serovar typhimurium. On the technique in general: In the Ames test, an excess of revertant colonies over the control signals mutagenicity.
Data set [8] deals with T3, Voltage-gated inwardly rectifying potassium channel KCNH2 (Homo sapiens, UniProt Q12809). Nature of the data set: Inhibition of hERG assessed as inhibition of channel current at 60 uM by manual patch clamp analysis. It is filed as toxicity.
T3 sequence (Q12809 whole entry): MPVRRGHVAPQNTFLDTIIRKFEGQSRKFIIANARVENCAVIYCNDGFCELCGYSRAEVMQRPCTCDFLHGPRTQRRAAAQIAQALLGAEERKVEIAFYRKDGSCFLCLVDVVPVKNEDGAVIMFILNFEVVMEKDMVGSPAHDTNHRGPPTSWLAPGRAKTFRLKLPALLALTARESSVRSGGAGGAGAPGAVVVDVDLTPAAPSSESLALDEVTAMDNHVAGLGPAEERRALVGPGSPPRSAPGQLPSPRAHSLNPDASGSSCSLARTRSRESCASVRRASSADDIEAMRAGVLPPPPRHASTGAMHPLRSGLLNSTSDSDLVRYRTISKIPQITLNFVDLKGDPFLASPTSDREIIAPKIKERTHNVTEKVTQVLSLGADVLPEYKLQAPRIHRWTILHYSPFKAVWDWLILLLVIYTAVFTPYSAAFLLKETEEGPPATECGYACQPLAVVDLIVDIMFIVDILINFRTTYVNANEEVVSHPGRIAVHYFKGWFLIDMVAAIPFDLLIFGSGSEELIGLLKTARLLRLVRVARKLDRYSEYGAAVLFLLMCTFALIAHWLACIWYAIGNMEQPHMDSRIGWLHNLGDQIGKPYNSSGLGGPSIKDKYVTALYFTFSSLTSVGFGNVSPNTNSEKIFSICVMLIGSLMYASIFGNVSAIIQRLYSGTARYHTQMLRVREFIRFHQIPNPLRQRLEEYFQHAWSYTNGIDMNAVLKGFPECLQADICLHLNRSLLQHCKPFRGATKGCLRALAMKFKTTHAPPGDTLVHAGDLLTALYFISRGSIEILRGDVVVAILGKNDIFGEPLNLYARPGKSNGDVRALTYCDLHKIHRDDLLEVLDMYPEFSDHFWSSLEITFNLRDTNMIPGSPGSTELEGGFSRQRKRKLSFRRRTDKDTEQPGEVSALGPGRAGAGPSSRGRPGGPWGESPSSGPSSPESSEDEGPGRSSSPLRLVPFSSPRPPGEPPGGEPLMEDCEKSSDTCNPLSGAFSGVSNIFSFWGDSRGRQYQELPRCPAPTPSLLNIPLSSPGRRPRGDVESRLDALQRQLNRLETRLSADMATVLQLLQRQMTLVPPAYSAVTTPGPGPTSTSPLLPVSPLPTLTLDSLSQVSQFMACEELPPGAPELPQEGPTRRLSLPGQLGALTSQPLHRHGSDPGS
Data set [9] concerns the target T3, Voltage-gated inwardly rectifying potassium channel KCNH2. Put plainly: Inhibition of hERG assessed as inhibition of channel current at 180 uM by manual patch clamp analysis. It counts as toxicity.
Data set [10] concerns the target 5-hydroxytryptamine receptor 2B (Homo sapiens) (UniProt P41595). Put plainly: Inhibition of 5-HT2B receptor (unknown origin) at 500 uM relative to control.
Data set [11] has as its system Mus musculus. Put plainly: Antiinflammatory activity against MOG35-55 induced experimental autoimmune encephalomyelitis C57BL/6 mouse model assessed as reduction in clinical score at 60 mg/kg, po BID and measured for 28 days. It counts as functional. The following applies: C57BL/6, 672 h, time 28 day. The method in brief: as §2
The test system of data set [12] is Mus musculus. Nature of the data set: Antiinflammatory activity against MOG35-55 induced experimental autoimmune encephalomyelitis C57BL/6 mouse model assessed as reduction in clinical score at 30 mg/kg, po BID and measured for 28 days. It is filed as functional. The method in brief: as §2
Data set [13] concerns Mus musculus. Put plainly: Increase in Nrf2 level in thymus of MOG35-55 induced experimental autoimmune encephalomyelitis C57BL/6 mouse model at 60 to 90 mg/kg, po measured for 8 hrs. It counts as functional, organism-based. The following applies: dose 60-90 mg/kg. The procedure, abridged: as §3
The target of data set [14] is T4, Adenosine receptor A3 (Homo sapiens) (UniProt P0DMS8).
T4 sequence (whole entry): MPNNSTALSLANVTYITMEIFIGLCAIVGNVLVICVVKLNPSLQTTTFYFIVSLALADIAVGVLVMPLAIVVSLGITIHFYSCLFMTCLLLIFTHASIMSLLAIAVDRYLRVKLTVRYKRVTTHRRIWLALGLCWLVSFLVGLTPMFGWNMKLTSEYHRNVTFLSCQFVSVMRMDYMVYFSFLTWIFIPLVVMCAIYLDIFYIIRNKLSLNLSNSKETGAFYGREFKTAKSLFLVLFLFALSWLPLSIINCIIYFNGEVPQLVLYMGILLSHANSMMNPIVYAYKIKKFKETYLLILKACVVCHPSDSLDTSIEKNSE
Nature of the data set: Inhibition of adenosine A3 receptor (unknown origin) at 500 uM relative to control.

For data set [15], the system named is Mus musculus. Nature of the data set: Antiinflammatory activity against MOG35-55 induced experimental autoimmune encephalomyelitis C57BL/6 mouse model assessed as reduction in clinical score at 10 mg/kg, po BID and measured for 28 days. It is filed as functional. The following applies: C57BL/6, 672 h, time 28 day. The procedure, abridged:
as §2

Data set [16] has as its target Kelch-like ECH-associated protein 1 (Homo sapiens) (UniProt Q14145). Nature of the data set: Binding affinity to human Keap1 assessed as cysteine labeling at 30 uM incubated for 2 hrs by LC-MS/MS analysis.
Data set [17] in a line: Metabolic stability of the compound in mouse plasma. It counts as ADME, cell-free.
Data set [18] concerns the target T3, Voltage-gated inwardly rectifying potassium channel KCNH2. Put plainly: Inhibition of hERG assessed as inhibition of channel current at 200 uM by manual patch clamp analysis. It is filed as toxicity.

Counter-ions that a name gives are not always drawn. Activity calls are given as the source filed them. The rule behind the calls is not given here.

Broadly, the inhibition in vivo is the drop in the measured response relative to a control, in per cent. What is called EC50 is the concentration that produces a half-maximal response. What is called IC50 is the concentration that inhibits the measured activity by half. Read a low IC50 as inhibition by little substance. For orientation: inhibition means the share of the control response that was lost under treatment.

Sequence of 5-hydroxytryptamine receptor 2B (Homo sapiens) (P41595 whole entry): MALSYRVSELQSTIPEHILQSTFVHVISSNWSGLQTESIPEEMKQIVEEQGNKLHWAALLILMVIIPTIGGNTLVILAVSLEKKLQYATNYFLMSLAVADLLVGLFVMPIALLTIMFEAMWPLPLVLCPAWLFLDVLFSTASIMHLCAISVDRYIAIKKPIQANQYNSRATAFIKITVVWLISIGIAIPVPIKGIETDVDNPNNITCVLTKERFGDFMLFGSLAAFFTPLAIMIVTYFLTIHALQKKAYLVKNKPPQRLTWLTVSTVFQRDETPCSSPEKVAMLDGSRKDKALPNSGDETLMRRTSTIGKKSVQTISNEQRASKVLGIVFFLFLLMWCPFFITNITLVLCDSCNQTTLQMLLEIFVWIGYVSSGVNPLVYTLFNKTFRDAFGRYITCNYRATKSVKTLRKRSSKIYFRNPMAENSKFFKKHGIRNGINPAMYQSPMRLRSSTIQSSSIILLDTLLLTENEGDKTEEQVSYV
Sequence of Kelch-like ECH-associated protein 1 (Homo sapiens) (Q14145 whole entry): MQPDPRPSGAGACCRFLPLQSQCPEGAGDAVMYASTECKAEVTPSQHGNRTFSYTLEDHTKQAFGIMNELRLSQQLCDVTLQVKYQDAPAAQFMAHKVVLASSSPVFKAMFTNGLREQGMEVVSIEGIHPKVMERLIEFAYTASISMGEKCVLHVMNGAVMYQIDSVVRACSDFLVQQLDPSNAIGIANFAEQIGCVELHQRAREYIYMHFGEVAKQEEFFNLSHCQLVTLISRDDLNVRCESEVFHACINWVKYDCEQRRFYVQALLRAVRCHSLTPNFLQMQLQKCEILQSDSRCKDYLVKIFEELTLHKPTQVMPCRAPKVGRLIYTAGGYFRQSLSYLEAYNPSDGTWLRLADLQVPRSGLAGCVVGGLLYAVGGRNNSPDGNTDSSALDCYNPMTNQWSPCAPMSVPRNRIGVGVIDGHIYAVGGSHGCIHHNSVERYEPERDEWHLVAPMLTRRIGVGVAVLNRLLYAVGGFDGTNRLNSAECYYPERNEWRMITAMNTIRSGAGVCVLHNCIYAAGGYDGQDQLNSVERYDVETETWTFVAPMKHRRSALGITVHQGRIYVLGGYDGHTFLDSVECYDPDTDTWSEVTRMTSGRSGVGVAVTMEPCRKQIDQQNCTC

`COC(=O)/C=C/C(=O)OC` [DIMETHYL FUMARATE]: the Activity entry in data set [1] is “Dose-Dependent Effect”. In addition, the inhibition in vivo at 75 mg/kg in [2] came out at 83%. Moreover, the EC50 in data set [3] amounted to 7.93 µM. Moreover, the result in data set [4] and in data set [6] was Active. The compound also displayed an IC50 in data set [5] of 10.6 µM.

In the case of `COC(=O)/C=C/n1cnn(C)c1=O`, the EC50 in data set [3] amounted to 95.2 µM. In addition, the IC50 in data set [5] was determined as 29.5 µM.

In data set [5], `Cc1ccc(S(=O)(=O)/C=C/n2ncn(C)c2=O)cc1` showed an IC50 of 6.92 µM.

For the compound `COC(=O)/C=C/n1nn[nH]c1=O`, in [3], the EC50 came out at 60.9 µM. In data set [5], this compound showed an IC50 of 18 µM. The Activity result in data set [7] is “Toxic”. In addition, in data set [8], the “inhibition (INH)” value is “Active”.

Regarding `COC(=O)/C=C/n1nnn(C)c1=O`, the “inhibition (INH)” value in data set [9] was “Active”.

In [5], `Cn1nnn(/C=C/S(=O)(=O)c2ccccc2)c1=O` showed an IC50 of 0.3 µM.

For the compound `Cn1cnn(/C=C/S(=O)(=O)c2ccccc2)c1=O`, the figures for the inhibition in data set [10] and in data set [14] were 74% and 82%, respectively. Moreover, in data set [11], the inhibition in vivo at 60 mg/kg was 89%. This compound also returned an IC50 in data set [5] of 3.49 µM. Also, the inhibition in vivo at 30 mg/kg in data set [12] (C57BL/6, 672 h, time 28 day) came to 41%. Moreover, in data set [13], the result was Active.

Take `Cn1ncn(/C=C/S(=O)(=O)c2ccccc2)c1=O`: the IC50 in data set [5] stood at 2.12 µM.

`Cc1ccc(S(=O)(=O)/C=C/n2cnn(C)c2=O)cc1`: in data set [5], the IC50 turned out to be 2.11 µM.

In data set [5], `O=c1n(/C=C/S(=O)(=O)c2ccccc2)nnn1-c1cccnc1` showed an IC50 of 0.02 µM.

Take `Cc1ccc(S(=O)(=O)/C=C/n2nnn(C)c2=O)cc1`: the results for the inhibition in data set [10] and in data set [14] were 74% and 82%, respectively. For the same compound, in data set [5], it took 0.19 µM to reach half-maximal inhibition (IC50). In addition, in [12] (time 28.0 day), the outcome was inactive. The inhibition in vivo at 10 mg/kg in [15] came to 40%. In addition, the outcome in data set [16] was Active.

`COC(=O)/C=C/n1nnn(-c2cccnc2)c1=O`: the Stability entry in data set [17] was “Unstable”. The “inhibition (INH)” value in [18] is given as “Active”. Also, the Activity result in data set [7] is reported as “Non-Toxic”.

For `COC(=O)/C=C/C(=O)O` [MONOMETHYL FUMARATE], the 50% effective concentration (EC50) in data set [3] was 127 µM. It took 18.9 µM to reach half-maximal inhibition in data set [5] (IC50).
